Screening results: PubChem BioAssay, The Scripps Research Institute Molecular Screening Center
PRMT1 inh: inhibitors of human PRMT1; actives 1.3% (n = 370,000); recombinant PRMT1, activity-based probe fluorescence polarization; inhibition, % at 2.79 µM;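 active = inhibition above about 21% made by adding two undisclosed values, limit read from the data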
SIAE inh: inhibitors of human sialic acid acetylesterase SIAE | Q9HAT2 | inhibition, % at 9.66 µM | SIAE FP-Rh probe binding, fluorescence polarization | AID 1053197 | actives 0.69% (n = 370,000);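 active = inhibition above a cutoff: mean of compounds within the control limits plus 3 SD of those, cut at about 17% in these data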;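 also: 0% = plate median of compound wells and 100% = probe without SIAE protein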
LEDGF integ inh: blocks HIV-1 LEDGF/p75-dependent DNA integration. TR-FRET IN-LEDGF/p75 DNA integration, Eu/Cy5. inhibition, % at 3.7 µM. actives 0.64% (n = 370,000). AID 743269;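 active = inhibition above the screen-wide mean plus 3 SD, cut at about 13% in these data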;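 also: signal is the Cy5 over europium emission ratio at 671 and 618 nm; 0% = plate median of compound wells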
MBD2 inh: blocks human MBD2 binding to methylated DNA. inhibition, % at 4.4 µM. TR-FRET, MBD2 binding to methylated oligonucleotide. AID 686964. actives 0.31% (n = 370,000). Q9UBB5; in the data active = inhibition above about 13%
UHRF1 MBD2 ctr: UHRF1 methyl-DNA binding inhibition; Q96T88; UHRF1 binding to methylated oligo, TR-FRET; inhibition, % at 4.4 µM; actives 0.75% (n = 370,000); AID 687016; in the data active = inhibition above about 21%;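 also: UHRF1 SRA domain binding a hemimethylated CpG hairpin DNA probe; 0% = median of test compound wells and 100% = reference inhibitor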
Target sequence (Q96T88 whole entry, looked up, the tested form may be a part): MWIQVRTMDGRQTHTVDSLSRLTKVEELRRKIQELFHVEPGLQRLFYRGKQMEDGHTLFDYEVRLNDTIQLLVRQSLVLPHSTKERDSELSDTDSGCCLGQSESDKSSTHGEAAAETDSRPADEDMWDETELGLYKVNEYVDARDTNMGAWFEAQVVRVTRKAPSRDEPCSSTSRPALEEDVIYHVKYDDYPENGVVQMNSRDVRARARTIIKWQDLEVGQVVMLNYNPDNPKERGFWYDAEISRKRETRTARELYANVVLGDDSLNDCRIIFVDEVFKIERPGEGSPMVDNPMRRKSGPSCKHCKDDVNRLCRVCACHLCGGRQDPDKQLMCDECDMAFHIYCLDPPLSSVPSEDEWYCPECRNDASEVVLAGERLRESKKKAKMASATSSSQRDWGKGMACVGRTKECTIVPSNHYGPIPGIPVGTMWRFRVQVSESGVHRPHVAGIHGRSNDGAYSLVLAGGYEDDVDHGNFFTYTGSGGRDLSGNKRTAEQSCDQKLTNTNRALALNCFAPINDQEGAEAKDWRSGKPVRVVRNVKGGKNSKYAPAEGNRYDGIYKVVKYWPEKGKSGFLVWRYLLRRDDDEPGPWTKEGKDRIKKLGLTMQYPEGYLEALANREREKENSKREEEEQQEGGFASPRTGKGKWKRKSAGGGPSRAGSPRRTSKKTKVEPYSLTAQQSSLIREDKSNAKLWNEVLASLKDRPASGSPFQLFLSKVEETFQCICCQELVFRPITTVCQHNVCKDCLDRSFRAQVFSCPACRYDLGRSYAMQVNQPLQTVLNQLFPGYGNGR
TDP2 inh: blocks human TDP2 phosphodiesterase activity; recombinant TDP2, T5PNP hydrolysis, p-nitrophenol absorbance 415 nm; inhibition, % at 12.8 µM; actives 0.34% (n = 370,000);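 active = inhibition above the mean of all tested compounds plus 3 SD, set per campaign, cut at about 25% in these data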;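 also: 0% = DMSO with enzyme and 100% = buffer with substrate but no TDP2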
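System – recombinant human TDP2 · Quantity – TDP2 enzyme at 120 nM final · Doses – single concentration, 12.8 µM nominal, with 1% DMSO · Incubation – 2 h at 37 °C · Measured by – epi absorbance of p-nitrophenol freed from T5PNP by hydrolysis · Read-out – % inhibition relative to enzyme-containing and enzyme-free wells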
* marks the source's active call; other numbers are inactive results. Sampled rows, rich in hits. Any-hit rate of the full collection: about 3.3%.

SMILES	PRMT1 inh	SIAE inh	LEDGF integ inh	MBD2 inh	UHRF1 MBD2 ctr	TDP2 inh
CN(C)c1ccc(-c2[nH][nH]c(=O)c2NC(=O)c2ccccn2)cc1	-4	6	11	15*	16	87*
CCCCNC(=O)Cn1cnc2c(cnn2-c2ccc(C)cc2)c1=O	-1	4	0	-2	2	-4
COC(=O)C1CCCN(C(=O)C2CCN(S(=O)(=O)c3ccc([N+](=O)[O-])cc3)CC2)C1 (stereo not given)	0	-2	1	3	-1	6
CCn1c(=O)n(CC(=O)N2CCCN(Cc3ccccc3)CC2)c(=O)c2ccccc21	2	-7	2	-8	1	9
COc1cccc(-c2cc3nc(C)c(C)c(N4CCN(Cc5ccco5)CC4)n3n2)c1	0	-7	4	-2	0	-4
C=CCN(CC#Cc1ccccc1)CC=C	-7	0	4	-3	1	1
CCCCOc1ccc(C(=O)NC2CCCCN(Cc3cccc(Cl)c3)C2=O)cc1 (stereo not given)	1	-2	-3	-4	-1	-7
Cc1nnc(SCC(=O)c2ccc(S(=O)(=O)N3CCOCC3)cc2)n1-c1ccccc1	28*	-2	0	1	2	-9
Cc1ccccc1-n1nc(C(=O)O)c(C)c(C#N)c1=O	-2	6	-1	5	2	6
C[C@H]1COc2cc(N3CC[C@H](O)C3)ccc2S(=O)(=O)N1	7	2	-5	2	62*	-8
Cc1ccccc1CN1CCCCC(NC(=O)C2CCCCC2)C1=O (stereo not given)	0	12	3	1	-2	4
CN(C)c1cccc(C(=O)OCc2cc(=O)oc3cc(O)ccc23)c1	2	3	5	8	24*	4
COc1ccc(NC(=O)CSc2ccc3c(c2)OCCO3)cc1	5	0	1	-6	0	9
O=S(=O)(c1ccc2nc(N3CCN(c4ccc(F)cc4)CC3)ccc2c1)N1CCCCC1	-1	0	5	12	24*	-3
Cc1cccc(N=[N+]([O-])c2cccc(C)n2)n1	-1	-1	5	-2	42*	1
Cc1cc(Cl)cc(Cl)c1OCCCCN(C)C	2	-1	3	4	22*	17
CCC(=O)Nc1ccc(C(=O)NNC(=O)c2cc(OC)c(OC)c(OC)c2)cc1	5	-8	2	-2	2	4
COC(=O)[C@@H]1N=C(c2ccc(OC)cc2)O[C@]12C(=O)N(Cc1cn(Cc3ccccc3)nn1)c1cccc(Cl)c12	0	2	2	10	17	-5
CCN1C(=O)CC(c2ccco2)Sc2ccccc21 (stereo not given)	2	14	2	1	-3	3
Cc1ccc(N=C2NC(=O)/C(=C\c3ccco3)S2)cc1	6	6	4	0	0	4
COc1ccc2[nH]c(=O)c(CN(Cc3nnnn3Cc3ccco3)C3CCCCC3)cc2c1	2	0	0	-2	1	-3
C/C(=N\Nc1ccc(S(=O)(=O)Nc2ccc(Cl)cc2)cc1[N+](=O)[O-])c1ccc(N2CCOCC2)cc1	1	24*	1	1	-2	5
O=C1c2cccc3c([N+](=O)[O-])ccc(c23)C(=O)N1Cc1cccnc1	21*	-2	-1	-6	-5	-6
CC1CCN(S(=O)(=O)c2ccc3c(c2)N(CC(=O)NCc2cccnc2)C(=O)CS3)CC1	4	-4	1	8	22*	6
CSCC[C@H](NC(=O)C1CCC(CNC(=O)[C@@H]2CCCN2C(=O)OC(C)(C)C)CC1)C(=O)O (stereo not given in full)	1	-6	-5	3	40*	8
N=C1S/C(=C\c2ccc(-c3ccccc3C(=O)O)o2)C(=O)N1c1ccc2c(c1)OCO2	6	-2	-1	7	23*	-9
CC(C)c1nnc(NC(=O)c2cccs2)s1	25*	2	5	-3	2	-3
